Laboratory results as given in ChEMBL document CHEMBL4020721 (Eur J Med Chem, 2017).

Legend:
NCI-H1993 = experiment: Antitumor activity against human NCI-H1993 cells xenografted in BALB/c athymic nude mouse assessed as tumor growth inhibition at 0.1 mg/kg, po administered once daily for 3 weeks; format: functional; settings: 504 h, read-out: TGI
In short: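 BALB/c nude mice, 5-6 weeks old, kept under SPF conditions, received 7×10^6 NCI-H1993 cells s.c. in the right flank. At 150-250 mm³ they were sorted and randomized, n=7 per group, with vehicle controls. Dosing was oral, once daily for 3 weeks. […] Mean±SEM, Student's t-test.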

CYP3A4 [1] = molecular target: T1, CYP3A4 (Homo sapiens, UniProt P08684); experiment: Reversible inhibition of CYP3A4 in human liver microsomes at 10 uM after 20 mins in presence of NADPH by LC-MS/MS analysis; format: ADME; settings: liver microsomes
T1 sequence (P08684 whole entry): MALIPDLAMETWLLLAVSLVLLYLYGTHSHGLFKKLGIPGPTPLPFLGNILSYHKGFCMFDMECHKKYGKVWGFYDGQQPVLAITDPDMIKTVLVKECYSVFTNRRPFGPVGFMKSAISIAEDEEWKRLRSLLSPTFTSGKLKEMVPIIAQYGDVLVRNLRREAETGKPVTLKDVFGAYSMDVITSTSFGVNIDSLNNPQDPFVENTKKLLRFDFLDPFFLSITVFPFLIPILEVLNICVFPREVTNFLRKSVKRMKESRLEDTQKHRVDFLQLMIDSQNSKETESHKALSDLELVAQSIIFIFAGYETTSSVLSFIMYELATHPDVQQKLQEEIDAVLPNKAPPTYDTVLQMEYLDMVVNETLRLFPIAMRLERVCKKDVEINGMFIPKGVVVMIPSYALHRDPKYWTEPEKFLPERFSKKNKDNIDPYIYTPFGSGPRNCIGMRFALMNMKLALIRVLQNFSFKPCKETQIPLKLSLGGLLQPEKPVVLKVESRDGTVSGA

[2] = molecular target: Proto-oncogene tyrosine-protein kinase Src (Homo sapiens, UniProt P12931); experiment: Inhibition of c-Src (unknown origin) using FAM-labeled peptide as substrate preincubated for 5 to 10 mins followed by substrate/ATP addition measured after 30 to 60 mins by mobility shift assay
In short: (§1)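 Caliper mobility-shift assay with FAM-labeled peptide substrate. Buffer: 50 mM HEPES pH 7.5, 0.0015% Brij-35, 10 mM MgCl2, 2 mM DTT, with kinase-specific enzyme levels. […] Incubation was 30-60 min at 28°C, stopped with EDTA buffer. Read-out was % conversion.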

CYP2D6 = CYP2D6 (Homo sapiens, UniProt P10635); experiment: Reversible inhibition of CYP2D6 in human liver microsomes at 10 uM after 20 mins in presence of NADPH by LC-MS/MS analysis; format: ADME; settings: liver microsomes
[3] = Intrinsic clearance in human liver microsomes assessed per mg protein at 1 uM preincubated for 5 mins followed by NADPH addition measured after 5 to 30 mins by LC-MS/MS analysis; format: ADME, microsome; settings: read-out: CLH
In short: (§2)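 Microsomes (0.5 mg/ml) with 1 µM compound were preincubated 5 min at 37°C in 100 mM phosphate buffer pH 7.4, then started with 1 mM NADPH. Samples were taken at 0, 5, 10 and 30 min, quenched with acetonitrile/tinidazole and run by LC-MS/MS. CLint = k / microsomal protein concentration. Midazolam was the positive control.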

[4] = Cmax in Sprague-Dawley rat plasma at 6 mg/kg, po by UPLC-MS/MS analysis; format: ADME, organism-based; design: dose 6 mg/kg, route oral
In short: (§3)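 Male Sprague-Dawley rats (180-220 g) were fasted overnight with free access to water. Dosing was intravenous (n=2) or oral at 6 mg/kg (n=3). Heparinized blood was drawn from 0 to 1440 min. Plasma was frozen at -20°C, then precipitated with acetonitrile containing internal standard, centrifuged and analysed by UPLC-MS/MS.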

[5] = molecular target: Tyrosine-protein kinase receptor UFO (Homo sapiens, UniProt P30530); experiment: Inhibition of Axl (unknown origin) using FAM-labeled peptide as substrate preincubated for 5 to 10 mins followed by substrate/ATP addition measured after 30 to 60 mins by mobility shift assay; in short: as §1
Chain of Tyrosine-protein kinase receptor UFO (P30530 whole entry): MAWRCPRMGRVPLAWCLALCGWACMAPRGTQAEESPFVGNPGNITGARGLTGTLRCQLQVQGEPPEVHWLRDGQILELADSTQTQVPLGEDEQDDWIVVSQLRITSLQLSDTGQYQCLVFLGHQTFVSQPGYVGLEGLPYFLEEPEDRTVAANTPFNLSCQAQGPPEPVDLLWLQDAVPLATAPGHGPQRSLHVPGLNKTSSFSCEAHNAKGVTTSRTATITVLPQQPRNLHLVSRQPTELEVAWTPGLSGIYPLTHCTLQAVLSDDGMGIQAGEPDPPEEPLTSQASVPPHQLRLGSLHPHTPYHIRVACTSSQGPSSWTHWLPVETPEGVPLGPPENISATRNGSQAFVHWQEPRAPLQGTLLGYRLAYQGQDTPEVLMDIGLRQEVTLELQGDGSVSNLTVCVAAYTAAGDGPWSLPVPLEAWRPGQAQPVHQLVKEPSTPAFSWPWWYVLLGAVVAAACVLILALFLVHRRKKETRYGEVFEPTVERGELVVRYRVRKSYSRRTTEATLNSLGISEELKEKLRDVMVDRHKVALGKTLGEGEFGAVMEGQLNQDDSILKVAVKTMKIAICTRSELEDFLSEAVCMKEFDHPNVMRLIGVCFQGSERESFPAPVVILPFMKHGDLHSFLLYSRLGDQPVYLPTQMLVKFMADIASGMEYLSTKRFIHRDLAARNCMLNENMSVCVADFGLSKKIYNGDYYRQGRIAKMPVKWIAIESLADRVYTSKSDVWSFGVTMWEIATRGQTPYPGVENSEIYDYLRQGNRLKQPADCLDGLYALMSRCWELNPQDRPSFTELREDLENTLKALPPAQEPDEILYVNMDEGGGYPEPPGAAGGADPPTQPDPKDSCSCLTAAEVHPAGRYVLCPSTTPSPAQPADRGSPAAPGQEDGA

CYP2C9 = CYP2C9 (Homo sapiens, UniProt P11712); experiment: Time dependent irreversible inhibition of CYP2C9 in human liver microsomes at 10 uM preincubated with compound followed by NADPH addition by LC-MS/MS analysis; format: ADME; settings: liver microsomes
Chain of CYP2C9 (P11712 whole entry): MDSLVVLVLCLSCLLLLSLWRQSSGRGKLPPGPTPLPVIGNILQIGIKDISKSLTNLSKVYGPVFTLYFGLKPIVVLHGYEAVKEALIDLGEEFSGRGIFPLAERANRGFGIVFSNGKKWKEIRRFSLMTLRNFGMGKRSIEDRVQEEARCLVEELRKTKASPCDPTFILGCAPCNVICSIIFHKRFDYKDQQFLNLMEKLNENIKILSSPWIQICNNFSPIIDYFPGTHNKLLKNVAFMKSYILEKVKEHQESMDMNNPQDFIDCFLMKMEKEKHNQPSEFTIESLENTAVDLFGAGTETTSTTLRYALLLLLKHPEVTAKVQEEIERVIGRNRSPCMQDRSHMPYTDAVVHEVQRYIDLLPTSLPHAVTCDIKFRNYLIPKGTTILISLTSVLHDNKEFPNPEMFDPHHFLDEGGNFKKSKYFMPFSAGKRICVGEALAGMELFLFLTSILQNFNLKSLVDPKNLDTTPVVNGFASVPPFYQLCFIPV
In short: (§4)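 HLM (0.2 mg/ml) with 10 µM compound were preincubated 0, 5, 10 or 20 min at 37°C with 1 mM NADPH or PBS. Substrate cocktail (halved concentrations) plus NADPH was then added for 10 min. Metabolites were measured by LC-MS/MS. Kobs is the slope of relative activity versus preincubation time.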

[6] = AUC (0 to 24 hrs) in Sprague-Dawley rat plasma at 6 mg/kg, po by UPLC-MS/MS analysis; format: ADME, organism-based; design: dose 6 mg/kg, time < 24 hr, route oral; in short: as §3
[7] = molecular target: Vascular endothelial growth factor receptor 1 (Homo sapiens, UniProt P17948); experiment: Inhibition of FLT1 (unknown origin) using FAM-labeled peptide as substrate preincubated for 5 to 10 mins followed by substrate/ATP addition measured after 30 to 60 mins by mobility shift assay; in short: as §1
SNU-5 = experiment: Antitumor activity against human SNU5 cells xenografted in BALB/c athymic nude mouse assessed as tumor regression at 1 mg/kg, po administered once daily for 2 weeks; format: functional
In short: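 Nude BALB/c mice, 5-6 weeks old, under SPF conditions, were implanted s.c. in the right flank with 6×10^6 SNU-5 cells. Groups were sorted at 100-200 mm³, n=6, with vehicle controls. Oral dosing once daily for 2 weeks. Percent tumor regression = 100% × (treated day 0 − treated final)/treated day 0. Mean±SEM, Student's t-test.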

[8] = molecular target: Epidermal growth factor receptor (Homo sapiens, UniProt P00533, T790M); experiment: Inhibition of EGFR T790M mutant (unknown origin) using FAM-labeled peptide as substrate preincubated for 5 to 10 mins followed by substrate/ATP addition measured after 30 to 60 mins by mobility shift assay; in short: as §1
[9] = molecular target: Receptor tyrosine-protein kinase erbB-4 (Homo sapiens, UniProt Q15303); experiment: Inhibition of ERBB4 (unknown origin) using FAM-labeled peptide as substrate preincubated for 5 to 10 mins followed by substrate/ATP addition measured after 30 to 60 mins by mobility shift assay; in short: as §1
Chain of Receptor tyrosine-protein kinase erbB-4 (Q15303 whole entry): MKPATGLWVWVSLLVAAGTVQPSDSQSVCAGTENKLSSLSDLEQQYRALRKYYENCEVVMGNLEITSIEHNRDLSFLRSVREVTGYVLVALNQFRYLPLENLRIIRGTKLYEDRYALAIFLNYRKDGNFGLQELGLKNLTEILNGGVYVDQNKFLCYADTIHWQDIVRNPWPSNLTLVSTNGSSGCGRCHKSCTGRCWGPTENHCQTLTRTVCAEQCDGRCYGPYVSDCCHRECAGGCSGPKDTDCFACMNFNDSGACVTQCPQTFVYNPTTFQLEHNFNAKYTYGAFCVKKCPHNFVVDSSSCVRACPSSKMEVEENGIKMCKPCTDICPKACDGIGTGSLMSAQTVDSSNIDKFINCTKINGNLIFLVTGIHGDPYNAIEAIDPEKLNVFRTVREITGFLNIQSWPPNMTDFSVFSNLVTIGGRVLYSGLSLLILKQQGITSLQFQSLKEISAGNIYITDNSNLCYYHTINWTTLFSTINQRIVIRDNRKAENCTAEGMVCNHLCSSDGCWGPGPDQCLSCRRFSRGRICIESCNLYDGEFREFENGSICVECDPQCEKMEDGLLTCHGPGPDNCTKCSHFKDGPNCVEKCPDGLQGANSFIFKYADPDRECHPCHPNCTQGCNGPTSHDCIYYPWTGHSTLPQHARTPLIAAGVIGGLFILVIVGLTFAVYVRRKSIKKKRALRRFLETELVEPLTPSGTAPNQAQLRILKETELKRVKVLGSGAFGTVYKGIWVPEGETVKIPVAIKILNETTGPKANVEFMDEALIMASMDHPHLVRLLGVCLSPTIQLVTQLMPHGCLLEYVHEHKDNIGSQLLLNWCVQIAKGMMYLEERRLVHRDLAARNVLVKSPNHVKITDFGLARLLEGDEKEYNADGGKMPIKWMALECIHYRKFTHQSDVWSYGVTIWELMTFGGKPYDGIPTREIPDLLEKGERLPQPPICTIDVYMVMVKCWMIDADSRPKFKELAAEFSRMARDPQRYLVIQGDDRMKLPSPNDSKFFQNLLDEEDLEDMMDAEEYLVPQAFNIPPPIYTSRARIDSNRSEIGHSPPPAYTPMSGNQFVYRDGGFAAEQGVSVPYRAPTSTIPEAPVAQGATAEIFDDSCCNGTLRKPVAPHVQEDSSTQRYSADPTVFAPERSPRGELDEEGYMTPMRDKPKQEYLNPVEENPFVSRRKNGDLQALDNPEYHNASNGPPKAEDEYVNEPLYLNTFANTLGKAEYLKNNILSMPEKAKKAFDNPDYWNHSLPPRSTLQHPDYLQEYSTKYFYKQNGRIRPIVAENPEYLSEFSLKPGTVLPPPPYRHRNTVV

CYP3A4 [10] = molecular target: T1, CYP3A4; experiment: Time dependent irreversible inhibition of CYP3A4 in human liver microsomes at 10 uM preincubated with compound followed by NADPH addition by LC-MS/MS analysis; format: ADME; settings: liver microsomes; in short: as §4
[11] = molecular target: Tyrosine-protein kinase ABL1 (Homo sapiens, UniProt P00519); experiment: Inhibition of ABL (unknown origin) using FAM-labeled peptide as substrate preincubated for 5 to 10 mins followed by substrate/ATP addition measured after 30 to 60 mins by mobility shift assay; in short: as §1
[12] = Intrinsic clearance in rat liver microsomes assessed per mg protein at 1 uM preincubated for 5 mins followed by NADPH addition measured after 5 to 30 mins by LC-MS/MS analysis; format: ADME, microsome; settings: read-out: CLH; in short: as §2
Ephrin type-B receptor 2 = Ephrin type-B receptor 2 (Homo sapiens, UniProt P29323); experiment: Inhibition of EPHB2 (unknown origin) using FAM-labeled peptide as substrate preincubated for 5 to 10 mins followed by substrate/ATP addition measured after 30 to 60 mins by mobility shift assay; in short: as §1
Chain of Ephrin type-B receptor 2 (P29323 whole entry): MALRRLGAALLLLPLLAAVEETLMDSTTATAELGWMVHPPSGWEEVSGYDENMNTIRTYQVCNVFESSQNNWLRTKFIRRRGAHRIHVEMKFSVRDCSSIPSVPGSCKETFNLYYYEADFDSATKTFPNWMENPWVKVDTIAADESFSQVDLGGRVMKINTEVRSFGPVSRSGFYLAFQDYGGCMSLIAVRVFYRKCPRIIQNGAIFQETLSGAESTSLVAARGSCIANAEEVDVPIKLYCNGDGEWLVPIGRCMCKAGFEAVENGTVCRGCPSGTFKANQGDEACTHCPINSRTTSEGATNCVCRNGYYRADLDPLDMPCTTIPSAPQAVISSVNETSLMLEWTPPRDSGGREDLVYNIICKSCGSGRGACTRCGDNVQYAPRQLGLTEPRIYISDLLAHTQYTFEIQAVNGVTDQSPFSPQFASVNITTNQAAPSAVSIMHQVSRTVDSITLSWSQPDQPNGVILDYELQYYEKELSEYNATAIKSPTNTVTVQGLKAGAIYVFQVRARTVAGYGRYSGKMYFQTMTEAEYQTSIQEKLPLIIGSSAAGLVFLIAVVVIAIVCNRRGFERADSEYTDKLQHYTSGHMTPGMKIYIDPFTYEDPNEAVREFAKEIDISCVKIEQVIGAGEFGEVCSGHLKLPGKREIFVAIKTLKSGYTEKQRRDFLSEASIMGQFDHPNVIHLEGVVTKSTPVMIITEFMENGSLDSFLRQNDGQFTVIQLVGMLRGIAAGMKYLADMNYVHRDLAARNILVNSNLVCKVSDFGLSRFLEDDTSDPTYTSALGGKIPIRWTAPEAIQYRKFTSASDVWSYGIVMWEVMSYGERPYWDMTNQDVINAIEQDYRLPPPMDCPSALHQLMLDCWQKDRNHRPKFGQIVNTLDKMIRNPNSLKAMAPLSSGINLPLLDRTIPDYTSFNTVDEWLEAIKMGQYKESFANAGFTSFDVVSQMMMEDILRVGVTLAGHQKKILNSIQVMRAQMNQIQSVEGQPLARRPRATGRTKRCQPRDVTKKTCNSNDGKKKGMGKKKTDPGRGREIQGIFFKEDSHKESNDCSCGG

Mus musculus = experiment: Toxicity in BALB/c athymic nude mouse xenografted with human NCI-H1993 cells assessed as body weight loss at 0.1 to 10 mg/kg, po administered once daily for 3 weeks; format: organism-based; settings: in vivo, 504 h
In short: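 Female/male BALB/c nude mice (5-6 weeks, SPF). NCI-H1993 cells (7×10^6 in 140 µL) or SNU-5 cells (6×10^6 in 200 µL) injected s.c. into the right flank. Dosing started at mean tumour volume 150-250 mm³ (NCI-H1993) or 100-200 mm³ (SNU-5). Randomized, n = 7 (NCI-H1993) or 6 (SNU-5) per group. Oral dosing once daily; vehicle controls. Body weight and signs of toxicity monitored during treatment.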

CYP2C19 = CYP2C19 (Homo sapiens, UniProt P33261); experiment: Reversible inhibition of CYP2C19 in human liver microsomes at 10 uM after 20 mins in presence of NADPH by LC-MS/MS analysis; format: ADME; settings: liver microsomes
Chain of CYP2C19 (P33261 whole entry): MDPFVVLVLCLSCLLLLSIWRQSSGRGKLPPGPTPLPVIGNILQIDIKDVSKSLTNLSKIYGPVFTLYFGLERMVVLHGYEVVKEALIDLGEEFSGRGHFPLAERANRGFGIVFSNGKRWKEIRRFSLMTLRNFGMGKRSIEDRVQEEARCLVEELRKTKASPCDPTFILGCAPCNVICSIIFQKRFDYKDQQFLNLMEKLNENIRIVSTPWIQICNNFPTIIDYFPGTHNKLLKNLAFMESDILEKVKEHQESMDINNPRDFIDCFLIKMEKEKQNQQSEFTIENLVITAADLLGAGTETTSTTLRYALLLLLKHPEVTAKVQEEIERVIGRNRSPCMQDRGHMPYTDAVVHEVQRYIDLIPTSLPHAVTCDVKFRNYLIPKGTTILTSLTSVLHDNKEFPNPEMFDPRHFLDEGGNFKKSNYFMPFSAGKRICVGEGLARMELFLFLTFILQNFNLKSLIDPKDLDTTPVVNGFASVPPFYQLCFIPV

Compound `CC(c1cc2cc(-c3cnn(C)c3)cnc2cc1F)n1nnc2ncc(-c3cnn(CCO)c3)nc21` (stereo in doubt; 14) has an inhibition in vivo at 0.1 mg/kg (NCI-H1993) of 55.5%, an inhibition at 20 min, 10 µM (CYP3A4 [1]) of under 50% and an IC50 [2] of 17.1 µM. It also gave an inhibition at 20 min, 10 µM (CYP2D6) of under 50%, a microsomal CLint at 1 µM [3] of 5 µL/min/mg and a Cmax [4] of 135 ng/mL. For the same compound, the IC50 [5] was 1.07 µM, the inhibition at 10 µM (CYP2C9) was under 50% and the AUC(0-t) at 24 h [6] was 1250 ng·h/mL. It also gave an IC50 [7] of over 30 µM, an Activity (SNU-5) of 79.2% and an IC50 [8] of over 30 µM. For the same compound, the IC50 [9] was over 30 µM, the inhibition at 10 µM (CYP3A4 [10]) was under 50% and the IC50 [11] was over 30 µM. For the same compound, the microsomal CLint at 1 µM [12] was 5 µL/min/mg, the IC50 (Ephrin type-B receptor 2) was over 30 µM and the Activity (Mus musculus) was “Non-Toxic”. The inhibition at 20 min, 10 µM (CYP2C19) was under 50%.
